Measured values taken from publication PMC6467790 (Journal of medicinal chemistry, 2018).
Entries after “also recorded” stand apart in the source; their conditions may differ.

Legend:
KDM5A catalytic domain = assay: Isothermal titration calorimetry, binding to KDM5A catalytic domain; parameters: species or system human; details: ITC
How it was run: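 Binding was measured by isothermal titration calorimetry with the KDM5A(1−588)ΔAP catalytic-domain construct (internal ARID and PHD1 deleted). KD was the read-out.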

KDM5B [1] = assay: AlphaLISA demethylase assay, KDM5B; type: biochemical, human; details: AlphaLISA IC50 values; recombinant catalytic domains, same enzyme concentration
MCF7 cells [2] = assay: Western blot of histone methylation levels in MCF7 cells; type: cell-based, human
How it was run: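 MCF7 cells were treated with test compound at the indicated concentrations, or 0.1% DMSO, for 30 or 48 h. Total cell lysates were analysed by Western blot with histone methylation antibodies.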

BT474 cells [3] = assay: Cellular H3K4me3 level in BT474 cells; type: cell-based, human
MCF7 cells [4] = assay: Real-time RT-PCR of KDM5 target genes in MCF7 cells; type: cell-based, human; details: MCF7, 1 μM for 2 days
KDM5B [5] = details: cited from earlier work
K562 cells = details: 10 nM; cited from earlier work
KDM4A = target: T1, KDM4A (Homo sapiens, UniProt O75164); assay: AlphaLISA demethylase assay, KDM4A; type: biochemical
T1 sequence (O75164 1-359 limits assumed): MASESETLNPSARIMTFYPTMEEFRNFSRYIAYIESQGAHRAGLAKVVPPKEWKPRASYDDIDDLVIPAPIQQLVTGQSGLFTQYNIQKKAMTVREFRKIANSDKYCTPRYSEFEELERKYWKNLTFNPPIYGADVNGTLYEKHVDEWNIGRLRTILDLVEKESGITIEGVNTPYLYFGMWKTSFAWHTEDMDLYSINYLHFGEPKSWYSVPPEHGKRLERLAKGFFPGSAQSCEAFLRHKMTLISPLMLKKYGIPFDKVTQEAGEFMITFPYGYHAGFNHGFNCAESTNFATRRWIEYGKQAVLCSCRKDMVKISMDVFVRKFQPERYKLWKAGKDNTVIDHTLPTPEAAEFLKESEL

KDM5A(1−739)ΔAP = target: T2, KDM5A(1−739)ΔAP (Homo sapiens, UniProt P29375, DEL88-347); assay: Promega Succinate-Glo demethylase assay; type: biochemical; details: for reversibility of inhibition after buffer exchange / dialysis: [E] = 5 μM, initial [I] = 100 μM, four times of buffer exchange; for dependence of inhibition of KDM5A on αKG concentration: three αKG concentrations (10, 100, 1000 μM), 20 min preincubation; for effect of preincubation with KDM5A on inhibition potency: with or without incubation for 20 min
T2 sequence (P29375 with tags, fused parts or gaps DEL88-347 limits assumed): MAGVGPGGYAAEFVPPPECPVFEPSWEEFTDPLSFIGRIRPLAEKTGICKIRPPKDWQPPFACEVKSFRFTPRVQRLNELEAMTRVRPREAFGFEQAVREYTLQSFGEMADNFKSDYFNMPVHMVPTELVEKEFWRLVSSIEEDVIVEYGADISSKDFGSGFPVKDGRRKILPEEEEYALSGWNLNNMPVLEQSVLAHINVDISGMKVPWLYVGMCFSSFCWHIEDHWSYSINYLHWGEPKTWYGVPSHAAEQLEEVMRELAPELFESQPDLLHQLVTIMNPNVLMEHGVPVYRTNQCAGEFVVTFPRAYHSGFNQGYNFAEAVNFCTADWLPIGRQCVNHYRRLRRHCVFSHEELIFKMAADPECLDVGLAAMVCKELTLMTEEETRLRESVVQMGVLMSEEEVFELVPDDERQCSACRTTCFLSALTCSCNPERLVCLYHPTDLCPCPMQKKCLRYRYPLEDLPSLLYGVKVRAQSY
How it was run: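 Succinate-Glo assay: KDM5A(1−739)ΔAP (0.8 μM) was preincubated 20 min with 2-fold serial dilutions of test compound. Reactions were started with αKG (10, 100 or 1000 μM) plus H3(1−24)K4me3 peptide (60 μM), in 10 μM (NH4)2Fe(SO4)2, 100 μM ascorbate, 50 mM HEPES pH 8.0 and 5% DMSO. They ran 10 min at ambient temperature (n = 3), then succinate detection reagents were added. IC50 came from a four-parameter fit.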

PAMPA permeability assay = type: in vitro ADME; details: pH 7.4
BT474 cells [6] = assay: IncuCyte live cell proliferation, BT474; type: cell-based, human
How it was run: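 BT474 cells were treated with test compound. Growth was followed by live-cell imaging every 4 h over 300 h, with percent confluence as the read-out.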

KDM5A = assay: ESI mass spectrometry of KDM5A with inhibitors; type: binding, human; details: KDM5A 50 μM, inhibitor 0.5 mM, 30 min, ambient temperature
MCF7 = assay: Bright-field microscopy of live cells, MCF7; type: cell-based, human; details: MCF7, 24 h; N73: between 5 and 10 μM
MDA-MB-231 = assay: Bright-field microscopy of live cells, MDA-MB-231; type: cell-based, human; details: MDA-MB-231, 24 h; N73: between 5 and 10 μM
HEK293T = assay: Bright-field microscopy of live cells, HEK293T; type: cell-based, human; details: 24 h, N73: between 5 and 10 μM
[7] = Stability in culture media; type: in vitro ADME; details: after 24 h
BT474 cells [8] = assay: Cellular extract experiment, BT474 cells; type: in vitro ADME, human

CN1CCCC1CCOC(c1cc2nccc(C(=O)O)c2s1)c1ccccc1Cl (stereo not drawn) [N49, 2-((2-Chlorophenyl)(2-(1-methylpyrrolidin-2-yl)-ethoxy)methyl)thieno[3,2-b]pyridine-7-carboxylic Acid]
difference in binding affinity (KD) to KDM5A between N46 and N49 (KDM5A catalytic domain): approximately 2 fold | selectivity for KDM5B over KDM4A (KDM5B [1]): 7−8 fold

CCOC(=O)CCNc1cc(N2CCc3ccccc3CC2)nc(-c2ccccn2)n1 [GSK-J4]
overall levels of H3K4me3 or H3K27me3 (MCF7 cells [2]; MCF7, same conditions tested): influences little of the overall levels of H3K4me3 or H3K27me3

CCOC(=O)c1ccnc(CNCC(=O)N(CC)CCN(C)C)c1 [KDM5-C70]
cellular H3K4me3 levels (MCF7 cells [2]; MCF7, 1 μM): increase in cellular H3K4me3 levels | cellular H3K4me3 levels (BT474 cells [3]; BT474, 1 μM): increase in cellular H3K4me3 levels | increase of expression of STING, MT1F, and MT1H (MCF7 cells [4]): up to 6 fold | selectivity for the KDM5 family over KDM4A (KDM5B [5]): 10 ×

CN(C)C/C=C/C(=O)Nc1cc2c(Nc3ccc(F)c(Cl)c3)ncnc2cc1O[C@H]1CCOC1 [Afatinib]
cytotoxicity for EGFR expressing K562 cells (K562 cells): complete cytotoxicity

Nc1cccc(C(OCCN2CCCCC2)c2cc3nccc(C(=O)O)c3s2)c1 (stereo not drawn) [N70, 2-((3-aminophenyl)(2-(piperidin-1-yl)ethoxy)-methyl)thieno[3,2-b]pyridine-7-carboxylic acid]
selectivity for KDM5B over KDM4A (KDM5B [1]): 7−8 fold | inhibition constants against KDM4A, N70 compared with N71 (KDM4A): about the same | reversibility of inhibition after buffer exchange / dialysis (KDM5A(1−739)ΔAP): could be reversed after dialysis; also recorded: removes the noncovalent modifying N70 from solution; also recorded: enzyme activity could be restored after buffer exchange | dependence of inhibition of KDM5A on αKG concentration (KDM5A(1−739)ΔAP): αKG-competitive inhibition; also recorded: dependent on αKG concentration | effect of preincubation with KDM5A on inhibition potency (KDM5A(1−739)ΔAP): insensitive | Papp at 30 min, 0.05 mM (PAMPA permeability assay): 10 to 100 ×10⁻⁶ cm/s

CC(C)OC(=O)c1ccnc2cc(C(OCCN3CCCCC3)c3cccc(N)c3)sc12 (stereo not drawn) [SI-5, Isopropyl 2-((3-Aminophenyl)(2-(piperidin-1-yl)-ethoxy)methyl)thieno[3,2-b]pyridine-7-carboxylate]
Papp at 30 min, 0.05 mM (PAMPA permeability assay): > 100 ×10⁻⁶ cm/s | growth inhibition (percent confluence) (BT474 cells [6]; BT474, highest concentration tested 28 μM): some growth inhibition at the highest concentration tested

CN(C)C/C=C/C(=O)Nc1cccc(C(OCCN2CCCCC2)c2cc3nccc(C(=O)O)c3s2)c1 (stereo not drawn) [N71, (E)-2-((3-(4-(Dimethylamino)but-2-enamido)-phenyl)(2-(piperidin-1-yl)ethoxy)methyl)thieno[3,2-b]pyridine-7-carboxylic Acid]
inhibition constants against KDM4A, N70 compared with N71 (KDM4A): about the same | dependence of inhibition of KDM5A on enzyme concentration (KDM5A(1−739)ΔAP): dependent on enzyme concentration | kinact/KI (KDM5A(1−739)ΔAP): ~8000 M⁻¹ s⁻¹ | IC50 value lower than that of N70 (KDM5A(1−739)ΔAP; 100 μM αKG concentration): ~ 50 fold | reversibility of inhibition after buffer exchange / dialysis (KDM5A(1−739)ΔAP): persisted even after dialysis; also recorded: does not perturb N71 complex with KDM5A; also recorded: no effect on the inhibition | dependence of inhibition of KDM5A on αKG concentration (KDM5A(1−739)ΔAP): no significant change to IC50 values with variation in αKG concentration; also recorded: did not appear to be sensitive to the αKG concentration | effect of preincubation with KDM5A on inhibition potency (KDM5A(1−739)ΔAP): increased inhibition potency | covalent modification of KDM5A enzyme by mass spectrometry (KDM5A): covalently modified KDM5A enzyme completely | cell killing / effect on cell growth (MCF7): no effect on cell growth | cell killing / effect on cell growth (MDA-MB-231): no effect on cell growth | cell killing / effect on cell growth (HEK293T): no effect on cell growth

CC(C)OC(=O)c1ccnc2cc(C(OCCN3CCCCC3)c3cccc(NC(=O)/C=C/CN(C)C)c3)sc12 (stereo not drawn) [N73, Isopropyl (E)-2-((3-(4-(Dimethylamino)but-2-enamido)phenyl)(2-(piperidin-1-yl)ethoxy)methyl)thieno[3,2-b]-pyridine-7-carboxylate]
Papp at 30 min, 0.05 mM (PAMPA permeability assay): 10 to 100 ×10⁻⁶ cm/s | cellular H3K4me3 methylation levels (BT474 cells [3]; BT474, doses up to 5 μM, 48 h, immunocytochemistry): does not increase H3K4me3 level; also recorded: no impact on cellular H3K4me3 methylation levels | cell growth (percent confluence) (BT474 cells [6]; BT474, low doses, period of >12 days): do not affect cell growth | cell killing / effect on cell growth (MCF7): noteworthy difference in cell killing | cell killing / effect on cell growth (MDA-MB-231): noteworthy difference in cell killing | cell killing / effect on cell growth (HEK293T): noteworthy difference in cell killing | remained unchanged in culture media [7]: Approximately 80% | intracellular esterase-mediated conversion of ester N73 to acid N71 (BT474 cells [8]; 24 h): appeared to be inefficient | cell extract level of ester N73 relative to acid N71 (BT474 cells [8]; incubated 24 h, lysed): 100 fold
